Experimental data from ChEMBL document CHEMBL1629431, “Synthesis and antitumor activity of some 2, 3-disubstituted quinazolin-4(3H)-ones and 4, 6- disubstituted- 1, 2, 3, 4-tetrahydroquinazolin-2H-ones” (2010).

Assays:
Type in all cases: functional
CCRF-CEM = experiment: Growth inhibition of human CCRF-CEM cells at 10 uM after 48 hrs by coulter counter method; conditions: read-out: GI
How it was run: (§1)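 Single high-dose NCI 60-cell-line panel screen across nine tumor subpanels. Test solutions (0.2 mL) were added in duplicate to wells holding 1.8 mL of culture at 6 × 10⁴ cells/mL. Controls got PBS and DMSO at identical dilutions. Incubation was 48 h at 37 °C in humidified 5% CO₂. Cells were diluted 10-fold in saline, Coulter-counted and dilution-corrected. Results were expressed as percent growth inhibition versus control.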

HL-60(TB) = experiment: Growth inhibition of human HL-60(TB) cells at 10 uM after 48 hrs by coulter counter method; conditions: HL-60, 48 h, read-out: GI
How it was run: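 Part of the NCI 60-cell-line single-high-dose panel. Cells were seeded at 6 × 10⁴ cells/mL with test solution in duplicate wells, alongside PBS/DMSO controls at identical dilutions. Plates were held 48 h at 37 °C in a humidified 5% CO₂ incubator. Cells were then diluted 10-fold in saline and counted by Coulter counter, with counts corrected for dilution. Results are percent growth of treated cells, reported as GI %.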

K562 = experiment: Growth inhibition of human K562 cells at 10 uM after 48 hrs by coulter counter method; conditions: K562, 48 h, read-out: GI; how it was run: as §1
MOLT-4 = experiment: Growth inhibition of human MOLT4 cells at 10 uM after 48 hrs by coulter counter method; conditions: MOLT-4, 48 h, read-out: GI; how it was run: as §1
SR = experiment: Growth inhibition of human SR cells at 10 uM after 48 hrs by coulter counter method; conditions: read-out: GI; how it was run: as §1
A549 = experiment: Growth inhibition of human A549 cells at 10 uM after 48 hrs by coulter counter method; conditions: A549, 48 h, read-out: GI; how it was run: as §1
HOP-92 = experiment: Growth inhibition of human HOP92 cells at 10 uM after 48 hrs by coulter counter method; conditions: HOP-92, 48 h, read-out: GI; how it was run: as §1
NCI-H226 = experiment: Growth inhibition of human NCI-H226 cells at 10 uM after 48 hrs by coulter counter method; conditions: NCI-H226, 48 h, read-out: GI; how it was run: as §1
NCI-H23 = experiment: Growth inhibition of human NCI-H23 cells at 10 uM after 48 hrs by coulter counter method; conditions: NCI-H23, 48 h, read-out: GI; how it was run: as §1
NCI-H522 = experiment: Growth inhibition of human NCI-H522 cells at 10 uM after 48 hrs by coulter counter method; conditions: NCI-H522, 48 h, read-out: GI; how it was run: as §1
COLO 205 = experiment: Growth inhibition of human COLO205 cells at 10 uM after 48 hrs by coulter counter method; conditions: COLO 205, 48 h, read-out: GI; how it was run: as §1
HCT-116 = experiment: Growth inhibition of human HCT116 cells at 10 uM after 48 hrs by coulter counter method; conditions: HCT-116, 48 h, read-out: GI; how it was run: as §1
KM12 = experiment: Growth inhibition of human KM12 cells at 10 uM after 48 hrs by coulter counter method; conditions: KM12, 48 h, read-out: GI; how it was run: as §1
SF-268 = experiment: Growth inhibition of human SF268 cells at 10 uM after 48 hrs by coulter counter method; conditions: SF-268, 48 h, read-out: GI; how it was run: as §1
SF-539 = experiment: Growth inhibition of human SF539 cells at 10 uM after 48 hrs by coulter counter method; conditions: SF-539, 48 h, read-out: GI; how it was run: as §1
SNB-75 = experiment: Growth inhibition of human SNB75 cells at 10 uM after 48 hrs by coulter counter method; conditions: SNB-75, 48 h, read-out: GI; how it was run: as §1
U-251 = experiment: Growth inhibition of human U251 cells at 10 uM after 48 hrs by coulter counter method; conditions: U-251, 48 h, read-out: GI; how it was run: as §1
M14 = experiment: Growth inhibition of human M14 cells at 10 uM after 48 hrs by coulter counter method; conditions: M14, 48 h, read-out: GI; how it was run: as §1
SK-MEL-2 = experiment: Growth inhibition of human SK-MEL-2 cells at 10 uM after 48 hrs by coulter counter method; conditions: SK-MEL-2, 48 h, read-out: GI; how it was run: as §1
SK-MEL-28 = experiment: Growth inhibition of human SK-MEL-28 cells at 10 uM after 48 hrs by coulter counter method; conditions: SK-MEL-28, 48 h, read-out: GI; how it was run: as §1
UACC-62 = experiment: Growth inhibition of human UACC62 cells at 10 uM after 48 hrs by coulter counter method; conditions: UACC-62, 48 h, read-out: GI; how it was run: as §1
IGROV-1 = experiment: Growth inhibition of human IGROV1 cells at 10 uM after 48 hrs by coulter counter method; conditions: IGROV-1, 48 h, read-out: GI; how it was run: as §1
OVCAR-4 = experiment: Growth inhibition of human OVCAR4 cells at 10 uM after 48 hrs by coulter counter method; conditions: OVCAR-4, 48 h, read-out: GI; how it was run: as §1
OVCAR-8 = experiment: Growth inhibition of human OVCAR8 cells at 10 uM after 48 hrs by coulter counter method; conditions: OVCAR-8, 48 h, read-out: GI; how it was run: as §1
SK-OV-3 = experiment: Growth inhibition of human SKOV3 cells at 10 uM after 48 hrs by coulter counter method; conditions: SK-OV-3, 48 h, read-out: GI; how it was run: as §1
786-0 = experiment: Growth inhibition of human 786-0 cells at 10 uM after 48 hrs by coulter counter method; conditions: 786-0, 48 h, read-out: GI; how it was run: as §1
CAKI-1 = experiment: Growth inhibition of human Caki1 cells at 10 uM after 48 hrs by coulter counter method; conditions: CAKI-1, 48 h, read-out: GI; how it was run: as §1
SN12C = experiment: Growth inhibition of human SN12C cells at 10 uM after 48 hrs by coulter counter method; conditions: read-out: GI; how it was run: as §1
UO-31 = experiment: Growth inhibition of human UO31 cells at 10 uM after 48 hrs by coulter counter method; conditions: UO-31, 48 h, read-out: GI; how it was run: as §1
PC-3 = experiment: Growth inhibition of human PC3 cells at 10 uM after 48 hrs by coulter counter method; conditions: PC-3, 48 h, read-out: GI; how it was run: as §1
MCF7 = experiment: Growth inhibition of human MCF7 cells at 10 uM after 48 hrs by coulter counter method; conditions: MCF7, 48 h, read-out: GI; how it was run: as §1
MDA-MB-231 = experiment: Growth inhibition of human MDA-MB-231 cells at 10 uM after 48 hrs by coulter counter method; conditions: MDA-MB-231, 48 h, read-out: GI; how it was run: as §1
[1] = Growth inhibition of human Hs 578T cells at 10 uM after 48 hrs by coulter counter method; conditions: read-out: GI; how it was run: as §1
T47D = experiment: Growth inhibition of human T47D cells at 10 uM after 48 hrs by coulter counter method; conditions: read-out: GI; how it was run: as §1
MDA-MB-468 = experiment: Growth inhibition of human MDA-MB-468 cells at 10 uM after 48 hrs by coulter counter method; conditions: MDA-MB-468, 48 h, read-out: GI; how it was run: as §1

SMILES	inhibition of growth at 10 µM (CCRF-CEM) [%]	inhibition of growth at 10 µM (HL-60(TB)) [%]	inhibition of growth at 10 µM (K562) [%]	inhibition of growth at 10 µM (MOLT-4) [%]	inhibition of growth at 10 µM (SR) [%]	inhibition of growth at 10 µM (A549) [%]	inhibition of growth at 10 µM (HOP-92) [%]	inhibition of growth at 10 µM (NCI-H226) [%]	inhibition of growth at 10 µM (NCI-H23) [%]	inhibition of growth at 10 µM (NCI-H522) [%]	inhibition of growth at 10 µM (COLO 205) [%]	inhibition of growth at 10 µM (HCT-116) [%]	inhibition of growth at 10 µM (KM12) [%]	inhibition of growth at 10 µM (SF-268) [%]	inhibition of growth at 10 µM (SF-539) [%]	inhibition of growth at 10 µM (SNB-75) [%]	inhibition of growth at 10 µM (U-251) [%]	inhibition of growth at 10 µM (M14) [%]	inhibition of growth at 10 µM (SK-MEL-2) [%]	inhibition of growth at 10 µM (SK-MEL-28) [%]	also measured
CCn1c(SC)nc2ccccc2c1=O	49.5	34.8	30	30	30	30	60.8	30	30	30	30	30	30	30	30	30	30	30	30	30	inhibition of growth at 10 µM (UACC-62): 30%; inhibition of growth at 10 µM (IGROV-1): 30%; inhibition of growth at 10 µM (OVCAR-4): 30%; inhibition of growth at 10 µM (OVCAR-8): 30%; inhibition of growth at 10 µM (SK-OV-3): 30%; inhibition of growth at 10 µM (786-0): 30%; inhibition of growth at 10 µM (CAKI-1): 42.9%; inhibition of growth at 10 µM (SN12C): 30%; inhibition of growth at 10 µM (UO-31): 30%; inhibition of growth at 10 µM (PC-3): 30%; inhibition of growth at 10 µM (MCF7): 30%; inhibition of growth at 10 µM (MDA-MB-231): 30%; inhibition of growth at 10 µM [1]: 30%; inhibition of growth at 10 µM (T47D): 30%; inhibition of growth at 10 µM (MDA-MB-468): 30%
O=c1c2ccccc2nc(Nc2nnc(-c3ccc(Cl)cc3)s2)n1-c1ccccc1	30	30	30	30	30	30	30	30	30	31.9	30	30	30	30	30	30	30	30	30	30	inhibition of growth at 10 µM (UACC-62): 30%; inhibition of growth at 10 µM (IGROV-1): 65.9%; inhibition of growth at 10 µM (OVCAR-4): 30%; inhibition of growth at 10 µM (OVCAR-8): 30%; inhibition of growth at 10 µM (SK-OV-3): 30%; inhibition of growth at 10 µM (786-0): 30%; inhibition of growth at 10 µM (CAKI-1): 30%; inhibition of growth at 10 µM (SN12C): 30%; inhibition of growth at 10 µM (UO-31): 30%; inhibition of growth at 10 µM (PC-3): 30%; inhibition of growth at 10 µM (MCF7): 30%; inhibition of growth at 10 µM (MDA-MB-231): 30%; inhibition of growth at 10 µM [1]: 30%; inhibition of growth at 10 µM (T47D): 30%; inhibition of growth at 10 µM (MDA-MB-468): 30%
